Measurements collected from several papers.
Target: NT-3 growth factor receptor (NTRK3, Homo sapiens, UniProt Q16288)
Effect on: enzyme activity
Action: inhibitor

SMILES	method	concentration	inhibition
CC/C(=N\NC(=O)NCc1cccc(O)c1)c1ccc(O)c(C)c1O	–	0.1 µM	0.4%
O=C(Cc1ccc(C(F)(F)F)cc1)Nc1cccc(C(=O)Nc2ccc3[nH]ncc3c2)c1	FRET	1 µM	21.9%
COc1cc2ncnc(Nc3ccc(Oc4ccccc4)c(C)c3C)c2cc1OC	–	1 µM	3%
CN1CC(Oc2cnc(C#N)cc2-c2ccn3nc(NC(=O)C4CC4)cc3c2)C1	–	1 µM	51%
O=C(Nc1ccc(Br)cc1)Nc1cccc(C(=O)Nc2ccc3[nH]ncc3c2)c1	FRET	1 µM	13.7%
COc1cc2ncnc(Nc3ccc(Oc4ccccc4)cc3C)c2cc1OC	–	1 µM	13%
CCOc1cc(-c2nncn2C)ccc1Nc1ncc2cc(C)nc(NCC(C)(C)C)c2n1	FRET	1 µM	< 15%
CNC(=O)c1cc2c(Oc3ccc(NC(=O)C4(C(=O)Nc5ccc(F)cc5)CC4)cc3)ccnc2cc1OC	radiometric	1 µM	79%
O=C(Nc1ccc2[nH]ncc2c1)c1cccc(NC(=O)c2cc(C(F)(F)F)ccc2F)c1	FRET	1 µM	12.1%
CCCS(=O)(=O)Nc1ccc(F)c(C(=O)c2c[nH]c3ncc(-c4ccc(Cl)cc4)cc23)c1F	–	1 µM	< 10%
